Experimental data: ChEMBL document CHEMBL1123920, “Leukotriene D4 antagonists and 5-lipoxygenase inhibitors. Synthesis of benzoheterocyclic [(methoxyphenyl)amino]oxoalkanoic acid esters” (J Med Chem, 1987)

What was measured:
Cavia porcellus = test: Ability to inhibit the Ovalbumin induced bronchospasm in guinea pig was determined in vivo at a dose of 50 mg/kg id; assay type: functional; conditions: route intraduodenal
Summary of the method: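 Guinea pigs were challenged with LTD4 or ovalbumin to induce bronchospasm, and test agent was given intraduodenally. Read-out is percent inhibition of bronchospasm. Significance uses a two-tailed Student's t test (p < 0.05). N is the number of treated animals.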

[1] = molecular target: T1, Polyunsaturated fatty acid 5-lipoxygenase (Rattus norvegicus) (UniProt P12527); test: Ability to inhibit Lipoxygenase in vitro was determined; NA is <50% inhibition at 100 uM
T1 sequence (whole entry): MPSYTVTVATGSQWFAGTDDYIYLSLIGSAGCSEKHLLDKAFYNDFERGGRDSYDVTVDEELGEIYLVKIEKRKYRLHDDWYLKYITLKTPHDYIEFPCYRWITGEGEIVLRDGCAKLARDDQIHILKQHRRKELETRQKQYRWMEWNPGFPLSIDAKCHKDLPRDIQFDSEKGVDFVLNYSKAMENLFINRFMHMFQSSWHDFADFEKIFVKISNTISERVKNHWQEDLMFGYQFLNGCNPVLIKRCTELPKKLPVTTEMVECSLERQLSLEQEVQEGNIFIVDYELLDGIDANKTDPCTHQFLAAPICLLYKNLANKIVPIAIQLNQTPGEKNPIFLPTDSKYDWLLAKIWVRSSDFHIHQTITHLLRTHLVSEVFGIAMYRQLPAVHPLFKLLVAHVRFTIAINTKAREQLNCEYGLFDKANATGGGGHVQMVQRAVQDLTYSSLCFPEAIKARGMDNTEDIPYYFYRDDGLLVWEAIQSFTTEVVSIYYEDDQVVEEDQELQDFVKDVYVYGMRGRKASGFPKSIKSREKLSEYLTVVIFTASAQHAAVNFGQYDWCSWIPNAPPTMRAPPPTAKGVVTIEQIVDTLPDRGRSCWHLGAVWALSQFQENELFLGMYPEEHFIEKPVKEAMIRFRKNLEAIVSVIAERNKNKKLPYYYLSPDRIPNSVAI
Summary of the method: (§1)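 Source is rat polymorphonuclear leukocyte (PMN) 5-lipoxygenase. IC50 values come from nonlinear regression analysis, significant at p < 0.05.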

[2] = molecular target: T2, Polyunsaturated fatty acid 5-lipoxygenase (Rattus norvegicus, UniProt P12527); test: (§2) Ability to inhibit Lipoxygenase in vitro was determined
T2 sequence (P12527 whole entry): T1 sequence (whole entry)

[3] = molecular target: T2, Polyunsaturated fatty acid 5-lipoxygenase; test: as §2; summary of the method: as §1; remark: listed apart in the source
Rattus norvegicus [4] = organism: Rattus norvegicus; test: Tested for metabolic activation counted as mean number of revertants in strains TA98, TA100, TA1535, and TA1538, three plates per treatment at 5.0 mg per plate, with activation provided by S-9 rat liver homogenates in Ames test; assay type: functional, organism-based
Rattus norvegicus [5] = organism: Rattus norvegicus; test: Tested for metabolic activation counted as mean number of revertants in strains TA98, TA100, TA1535, and TA1538, three plates per treatment at 0.05 mg per plate, with activation provided by S-9 rat liver homogenates in Ames test; assay type: functional, organism-based
Rattus norvegicus [6] = organism: Rattus norvegicus; test: Tested for metabolic activation counted as mean number of revertants in strains TA98, TA100, TA1535, and TA1538, three plates per treatment at 0.5 mg per plate, with activation provided by S-9 rat liver homogenates in Ames test; assay type: functional, organism-based
Rattus norvegicus [7] = organism: Rattus norvegicus; test: Tested for metabolic activation counted as mean number of revertants in strains TA98, TA100, TA1535, and TA1538, three plates per treatment at 1.5 mg per plate, with activation provided by S-9 rat liver homogenates in Ames test; assay type: functional, organism-based
Rattus norvegicus [8] = organism: Rattus norvegicus; test: Tested for metabolic activation counted as mean number of revertants in strains TA98, TA100, TA1535, and TA1538, three plates per treatment at 5.0 mg per plate, without activation in the absence of S-9 rat liver homogenates in Ames test; assay type: functional, organism-based
Rattus norvegicus [9] = organism: Rattus norvegicus; test: Tested for metabolic activation counted as mean number of revertants in strains TA98, TA100, TA1535, and TA1538, three plates per treatment at 0.15 mg per plate, without activation in the absence of S-9 rat liver homogenates in Ames test; assay type: functional, organism-based
Rattus norvegicus [10] = organism: Rattus norvegicus; test: Tested for metabolic activation counted as mean number of revertants in strains TA98, TA100, TA1535, and TA1538, three plates per treatment at 1.5 mg per plate, without activation in the absence of S-9 rat liver homogenates in Ames test; assay type: functional, organism-based
Rattus norvegicus [11] = organism: Rattus norvegicus; test: Tested for metabolic activation counted as mean number of revertants in strains TA98, TA100, TA1535, and TA1538, three plates per treatment at 0.15 mg per plate, with activation provided by S-9 rat liver homogenates in Ames test; assay type: functional, organism-based
Rattus norvegicus [12] = organism: Rattus norvegicus; test: Tested for metabolic activation counted as mean number of revertants in strains TA98, TA100, TA1535, and TA1538, three plates per treatment at 0.05 mg per plate, without activation in the absence of S-9 rat liver homogenates in Ames test; assay type: functional, organism-based

| Compound | inhibition in vivo at 50 mg/kg (Cavia porcellus) [%] | inhibition [1] [%] | IC50 [2] [µM] | also measured |
| --- | --- | --- | --- | --- |
| COC(=O)CCC(=O)Nc1cccc(OCC(=O)Nc2ccccc2)c1 | 7 | < 50 |  |  |
| COC(=O)CCC(=O)N(C)c1cccc(OCc2nc3ccccc3s2)c1 | 19 |  | 21 |  |
| COC(=O)C1CC(=O)N(c2cccc(OCc3nc4ccccc4n3C)c2)C1 (stereo not drawn) |  | < 50 |  |  |
| COC(=O)CCC(=O)Nc1cccc(OCc2ccccn2)c1 |  | < 50 |  |  |
| COC(=O)CCC(=O)Nc1cccc(OCc2nc3ccccc3n2C)c1 | 60 |  |  | IC50 [3]: 7.2 µM |
| COC(=O)C1CC(=O)N(c2cccc(OCc3nc4ccccc4o3)c2)C1 (stereo not drawn) |  |  | 30 |  |
| O=C1CCC(=O)N1c1cccc(OCc2nc3ccccc3s2)c1 | 18 | < 50 |  |  |
| COC(=O)CCC(=O)Nc1cccc(OCc2ccc3ccccc3n2)c1 | 43 |  |  | Mean no. of revertants (Rattus norvegicus [4]): 2880; Mean no. of revertants (Rattus norvegicus [5]): 15; Mean no. of revertants (Rattus norvegicus [6]): 566; Mean no. of revertants (Rattus norvegicus [7]): 2770; Mean no. of revertants (Rattus norvegicus [8]): 2260; Mean no. of revertants (Rattus norvegicus [9]): 25; Mean no. of revertants (Rattus norvegicus [10]): 2930; Mean no. of revertants (Rattus norvegicus [11]): 15; Mean no. of revertants (Rattus norvegicus [12]): 24 |
| COC(=O)CCC(=O)Nc1cccc(Oc2nc3ccccc3s2)c1 | 7 |  | 27.1 |  |
| CCCc1c(OCCCCc2nnn[nH]2)ccc(C(C)=O)c1O [TOMELUKAST] | 79.7 |  | 18.9 |  |
| CCCCCC(O)c1cccc(OCc2ccc3ccccc3n2)c1 (stereo not drawn) [REV-5901] | 60.2 |  |  |  |
| COC(=O)CC(=O)Nc1cccc(OCc2nc3ccccc3n2C)c1 | 5 | < 50 |  |  |
